# Test results as given in ChEMBL document CHEMBL3244362, “Photoaffinity labeling of the angiotensin II receptor. 3. Receptor inactivation with photolabile hormone analogues” (J Med Chem, 1979).
# Active and inactive are the calls of the source. The rule behind the calls is not given here. Square brackets hold non-standard residues; d marks the D form. Peptide text beside a SMILES is read from it. Phe(4-NO2) = N[C@@H](Cc1ccc([N+](=O)[O-])cc1)C(=O)O; Phe(4-N3) = [N-]=[N+]=Nc1ccc(C[C@H](N)C(=O)O)cc1; Phe(4-N2+) = N#[N+]c1ccc(C[C@H](N)C(=O)O)cc1; Sar = CNCC(=O)O
# What was measured:
# Oryctolagus cuniculus [1] = species: Oryctolagus cuniculus; assay: Inactivation of angiotensin 2 receptor in albino New Zealand rabbit aorta assessed as relaxation of angiotensin-induced contraction at 0.4 uM treated for 180 mins followed by UV light exposed for 10 mins relative to control in presence of noradrenaline; format: tissue-based; set-up: scale not given: the % may be the effect or the level left
# Outline: (§1)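 Strips in Krebs at 37 °C (95% O2/5% CO2, 2.0 g tension) received AT 0.2 μM at 60 and 120 min. The control agonist was noradrenaline for aorta and serotonin for stomach. At 180 min, peptide plus (4'amino)Phe 0.6 mM was added; after 5 min at maximal contraction, strips were UV-irradiated (365 nm black light) for 10 min and washed. AT response at 280 min was expressed as % of nonirradiated references. At least seven experiments; mean ± SE.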
# Oryctolagus cuniculus [2] = species: Oryctolagus cuniculus; assay: Inactivation of angiotensin 2 receptor in albino New Zealand rabbit aorta assessed as relaxation of angiotensin-induced contraction at 0.4 uM treated for 180 mins followed by UV light exposed for 10 mins relative to control in presence of [Leu8]-AT; format: tissue-based; set-up: scale not given: the % may be the effect or the level left
# Outline: (§2)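 Protection protocol: aortic strips in Krebs at 37 °C were given AT 0.2 μM at 60 and 120 min, then preincubated 15 min with [Leu8]AT 5 μM (final) before the photolabel plus (4'amino)Phe 0.6 mM. After 5 min at maximal contraction, strips were UV-irradiated 10 min and washed only after photolysis. Residual AT response at 280 min was expressed as % of nonirradiated, identically incubated references.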
# Oryctolagus cuniculus [3] = species: Oryctolagus cuniculus; assay: Agonist activity at angiotensin 2 receptor in albino New Zealand rabbit aorta in absence of UV light; format: tissue-based
# Outline: (§3)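 Rabbit aortic strips were suspended in Krebs solution at 37 °C, gassed with 95% O2/5% CO2, at 2.0 g tension, and equilibrated 60–90 min with bath changes every 10–15 min. Isometric contraction was recorded by force transducer in the dark. PD2 is the −log agonist concentration giving half-maximal contraction. pA2 is the −log antagonist concentration reducing a double agonist dose to a single-dose response. αE is intrinsic activity.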
# Oryctolagus cuniculus [4] = species: Oryctolagus cuniculus; assay: Intrinsic activity at angiotensin 2 receptor in albino New Zealand rabbit aorta in absence of UV light; format: tissue-based; outline: as §3
# Oryctolagus cuniculus [5] = species: Oryctolagus cuniculus; assay: Binding affinity to angiotensin 2 receptor in albino New Zealand rabbit aorta relative to [Sar1]AT in absence of UV light
# [6] = target: T1, Angiotensin II receptor (Rattus norvegicus) (UniProt P29089+P25095+P35351); assay: Inactivation of angiotensin 2 receptor in Wistar rat aorta assessed as relaxation of angiotensin-induced contraction at 0.1 uM treated for 180 mins followed by UV light exposed for 10 mins relative to control in presence of noradrenaline; outline: as §1
# Oryctolagus cuniculus [7] = species: Oryctolagus cuniculus; assay: Inactivation of angiotensin 2 receptor in albino New Zealand rabbit aorta assessed as relaxation of angiotensin-induced contraction at 5 uM treated for 180 mins followed by UV light exposed for 10 mins relative to control in presence of noradrenaline; format: tissue-based; set-up: scale not given: the % may be the effect or the level left; outline: as §1
# Oryctolagus cuniculus [8] = species: Oryctolagus cuniculus; assay: Inactivation of angiotensin 2 receptor in albino New Zealand rabbit aorta assessed as relaxation of angiotensin-induced contraction at 5 uM treated for 180 mins followed by UV light exposed for 10 mins relative to control in presence of [Leu8]-AT; format: tissue-based; set-up: scale not given: the % may be the effect or the level left; outline: as §2
# Oryctolagus cuniculus [9] = species: Oryctolagus cuniculus; assay: Inactivation of angiotensin 2 receptor in albino New Zealand rabbit aorta assessed as relaxation of angiotensin-induced contraction at 0.2 uM treated for 180 mins followed by UV light exposed for 10 mins relative to control in presence of noradrenaline; format: tissue-based; set-up: scale not given: the % may be the effect or the level left; outline: as §1
# Oryctolagus cuniculus [10] = species: Oryctolagus cuniculus; assay: Inactivation of angiotensin 2 receptor in albino New Zealand rabbit aorta assessed as relaxation of angiotensin-induced contraction at 0.2 uM treated for 180 mins followed by UV light exposed for 10 mins relative to control in presence of [Leu8]-AT; format: tissue-based; set-up: scale not given: the % may be the effect or the level left; outline: as §2
# Oryctolagus cuniculus [11] = species: Oryctolagus cuniculus; assay: Inactivation of angiotensin 2 receptor in albino New Zealand rabbit aorta assessed as relaxation of angiotensin-induced contraction at 10 uM treated for 180 mins followed by UV light exposed for 10 mins relative to control in presence of noradrenaline; format: tissue-based; set-up: scale not given: the % may be the effect or the level left; outline: as §1
# Oryctolagus cuniculus [12] = species: Oryctolagus cuniculus; assay: Inactivation of angiotensin 2 receptor in albino New Zealand rabbit aorta assessed as relaxation of angiotensin-induced contraction at 10 uM treated for 180 mins followed by UV light exposed for 10 mins relative to control in presence of [Leu8]-AT; format: tissue-based; set-up: scale not given: the % may be the effect or the level left; outline: as §2
# [13] = Antagonist activity at angiotensin 2 receptor in albino New Zealand rabbit aorta in absence of UV light; format: tissue-based, Oryctolagus cuniculus; outline: as §3
# [14] = target: T1, Angiotensin II receptor (Rattus norvegicus); assay: Inactivation of angiotensin 2 receptor in Wistar rat stomach assessed as relaxation of angiotensin-induced contraction at 1 uM treated for 180 mins followed by UV light exposed for 10 mins relative to control in presence of serotonin; outline: as §1
SMILES,RBA (Oryctolagus cuniculus [5]) [%],pD2 (Oryctolagus cuniculus [3]),Intrinsic activity (Oryctolagus cuniculus [4]),Activity (Oryctolagus cuniculus [11]) [%],other results
CNCC(=O)N[C@@H](CCCNC(=N)N)C(=O)N[C@H](C(=O)N[C@@H](Cc1ccc(O)cc1)C(=O)N[C@H](C(=O)N[C@@H](Cc1cnc[nH]1)C(=O)N1CCC[C@H]1C(=O)N[C@@H](Cc1ccc(N=[N+]=[N-])cc1)C(=O)O)C(C)C)C(C)C,31,8.72,1,,Activity (Oryctolagus cuniculus [1]): 100%; Activity (Oryctolagus cuniculus [2]): 103%; inhibition [6]: Active
CNCC(=O)N[C@@H](CCCNC(=N)N)C(=O)N[C@H](C(=O)N[C@@H](Cc1ccc(O)cc1)C(=O)N[C@H](C(=O)N[C@@H](Cc1cnc[nH]1)C(=O)N1CCC[C@H]1C(=O)N[C@@H](Cc1ccc([N+](=O)[O-])cc1)C(=O)O)C(C)C)C(C)C,69,9.07,0.46,,Activity (Oryctolagus cuniculus [1]): 95%
CNCC(=O)N[C@@H](CCCNC(=N)N)C(=O)N[C@H](C(=O)N[C@@H](Cc1ccc(O)cc1)C(=O)N[C@H](C(=O)N[C@@H](Cc1cnc[nH]1)C(=O)N1CCC[C@H]1C(=O)N[C@@H](Cc1ccccc1)C(=O)O)C(C)C)C(C)C (H-[Sar]RVYVHPF-OH),,9.23,1,,Activity (Oryctolagus cuniculus [9]): 100%; Activity (Oryctolagus cuniculus [10]): 100%
CNCC(=O)N[C@@H](CCCNC(=N)N)C(=O)N[C@H](C(=O)N[C@@H](Cc1ccc([N+]#N)cc1)C(=O)N[C@H](C(=O)N[C@@H](Cc1cnc[nH]1)C(=O)N1CCC[C@H]1C(=O)N[C@@H](Cc1ccccc1)C(=O)O)C(C)C)C(C)C (H-[Sar]RV[Phe(4-N2+)]VHPF-OH),0.66,7.05,1,,
CNCC(=O)N[C@@H](CCCNC(=N)N)C(=O)N[C@H](C(=O)N[C@@H](Cc1ccc([N+](=O)[O-])cc1)C(=O)N[C@H](C(=O)N[C@@H](Cc1cnc[nH]1)C(=O)N1CCC[C@H]1C(=O)N[C@@H](Cc1ccc([N+](=O)[O-])cc1)C(=O)O)C(C)C)C(C)C (H-[Sar]RV[Phe(4-NO2)]VHP[Phe(4-NO2)]-OH),0.06,6.02,0.5,99,

# Continued, in another order:
RBA (Oryctolagus cuniculus [5]) [%],SMILES,pD2 (Oryctolagus cuniculus [3]),Intrinsic activity (Oryctolagus cuniculus [4]),Activity (Oryctolagus cuniculus [11]) [%],other results
13,CNCC(=O)N[C@@H](CCCNC(=N)N)C(=O)N[C@H](C(=O)N[C@@H](Cc1ccc(O)cc1)C(=O)N[C@H](C(=O)N[C@@H](Cc1cnc[nH]1)C(=O)N1CCC[C@H]1C(=O)N[C@@H](Cc1ccc([N+]#N)cc1)C(=O)O)C(C)C)C(C)C,8.33,1,,Activity (Oryctolagus cuniculus [7]): 78%; Activity (Oryctolagus cuniculus [8]): 72%
1.3,CNCC(=O)N[C@@H](CCCNC(=N)N)C(=O)N[C@H](C(=O)N[C@@H](Cc1ccc([N+]#N)cc1)C(=O)N[C@H](C(=O)N[C@@H](Cc1cnc[nH]1)C(=O)N1CCC[C@H]1C(=O)N[C@@H](Cc1ccc([N+]#N)cc1)C(=O)O)C(C)C)C(C)C (H-[Sar]RV[Phe(4-N2+)]VHP[Phe(4-N2+)]-OH),7.36,1,,
0.26,CNCC(=O)N[C@@H](CCCNC(=N)N)C(=O)N[C@H](C(=O)N[C@@H](Cc1ccc(N=[N+]=[N-])cc1)C(=O)N[C@H](C(=O)N[C@@H](Cc1cnc[nH]1)C(=O)N1CCC[C@H]1C(=O)N[C@@H](Cc1ccccc1)C(=O)O)C(C)C)C(C)C (H-[Sar]RV[Phe(4-N3)]VHPF-OH),6.65,0.75,,Activity (Oryctolagus cuniculus [7]): 98%; Activity (Oryctolagus cuniculus [8]): 64%
0.07,CNCC(=O)N[C@@H](CCCNC(=N)N)C(=O)N[C@H](C(=O)N[C@@H](Cc1ccc(N=[N+]=[N-])cc1)C(=O)N[C@H](C(=O)N[C@@H](Cc1cnc[nH]1)C(=O)N1CCC[C@H]1C(=O)N[C@@H](Cc1ccc(N=[N+]=[N-])cc1)C(=O)O)C(C)C)C(C)C (H-[Sar]RV[Phe(4-N3)]VHP[Phe(4-N3)]-OH),6.12,0.8,100,Activity (Oryctolagus cuniculus [12]): 92%
0,CNCC(=O)N[C@@H](CCCNC(=N)N)C(=O)N[C@H](C(=O)N[C@@H](Cc1ccc([N+](=O)[O-])cc1)C(=O)N[C@H](C(=O)N[C@@H](Cc1cnc[nH]1)C(=O)N1CCC[C@H]1C(=O)N[C@@H](Cc1ccccc1)C(=O)O)C(C)C)C(C)C (H-[Sar]RV[Phe(4-NO2)]VHPF-OH),< 5,0,105,Activity (Oryctolagus cuniculus [12]): 102%; pA2 [13]: < 5; inhibition [14]: inactive
